The source of these data is the RNAGym collection of RNA variant scans (doi:10.1126/science.aae0568).

Variants at the floor of the assay were thinned out.

B1: tRNA (parent)
chain: GUUCCGUUGGCGUAAUGGUAACGCGUCUCCCUCCUAAGGAGAAGACUGCGGGUUCGAGUCCCGUACGGAACG

Variants of B1 are the subject of this data set. The data set can be described thus: yeast fitness relative to wild type (ratio to wild type); higher = fitter; tRNA-Arg(CCU), competitive growth, 37 C, YPD. The gist of the method: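 Variants of the tRNA-Arg(CCU) gene, chemically synthesised with a 3% per-site mutation rate at 69 sites, were placed at the native genomic locus in Saccharomyces cerevisiae. The pooled strains were competed in YPD at 37°C for 24 hours in six parallel replicates. Gene amplicons from the start population and from each end population were read by 100-nucleotide paired-end sequencing. Darwinian fitness relative to wild type came from changes in genotype frequencies; genotypes needed ≥ 100 starting reads, and estimates < 0.5 were set to 0.5.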
In the case of GUUCCGUUGGCGUAAUGGUAGCGCGUCUCCGUGCUAAGGAGAAGACUGCGGGUUCGAGUCCCGUACGGAACG, the yeast fitness was not above 0.5.

Turning to GUUCCGUUGGCGUAAUGGUAACGCGUCUCCCGCCUAAGGAGAAGACUGCGGGUUCGAGUCCCCUACGGAACG, the yeast fitness worked out at 0.571. The same measure for GUUCCGUUGGCGUCAUGGUAACGCGUCUCCCUCCCAAGGAGAAGACUGCGGGUUCGAGUCCCGUACGGUACG: not above 0.5; for GUUCCGUUGGCGUAAUGGUAACGCGUCUCCCUCCUAAGGAGAAGACUGUGGGUUCGAGUCCCGUACUGAACG: 0.885; for GUUCCCCUCGCGUAAUGGUAACGCGUCUCCCUCCUAAGGAGAAGACUGCGGGUUCGAGUCCCGUACGGAACG: not above 0.5.

GAUCCGUUGGCGUAAUGGUAACGCGUCUCCCUGCUUAGGAGAAAACUGCGGGUUCGAGCCCCGUACGGAACG: the yeast fitness was 0.554.

Take GUUGCGUUGGCGUAAUGGUAACGCGUCUCCCUCCUAUGGAGAAGACUGCGGGUUCGAGUUCCGUACGGAACG: the yeast fitness is not above 0.5. The same measure for GUUCCGUUGGUGUAAUGGUAACGCGUCUCCUUCCUAAGGAGAAGACUGCGGGUUCGAGUCUCGUACGGUACG: not above 0.5. The same measure for GUUCCGUUGGCGUAAUGGUAACGCGUCACCCUCCUAAGGAGAAGACUGCGGGUUCGAGUCCCGUAAGGAACG: 0.575. The same measure for GUUGCGUUGGAGUUAUGGUAAAGGGUCUCCCUCCUAAGGAGAAGACUGCGGGUUCGAGUCCCGUACGGAACG: not above 0.5; for GUUCCGUUGGCGUAAUGGUAAGGCGUCUCCCUCCUAAGGAAAAGACUCCGGGUUCGAGUCCCGUACGCAACG: not above 0.5; for GUUCCGUUGGCGUAAUGGUAACGCGUCUCCCUACUAAGGUGAAGACUGCGGGUUCGAGUCCCGUACGGAACG: 0.741. In the case of GCUCCGUUGGCGUAAUGGUAACGCGUCUCGCUCCUAAGGAGAAGACUGCGGGUUCGAGUCUCGUACGAAACG, the yeast fitness was not above 0.5. The same measure for GUUCCGUUGGCGUAAUGGUAACGCGUCUCCCUCCUAAGGAGCAGACUGCGGGUCCGAGUCCCGUACGGAACG: 0.796; for GUUCCGUUGGCGUAAUGGUAACGCGUCUCCCUCCUAAGGUGAAGACUGCGGGUUCGAGUCGCGUACGCAACG: 0.571. The same measure for GUUCCGUUGACGUAAUAGAAACGCGUCUUCCUCCUAAGGAGAAGACUGGGGGUUCGAGUCCCGUACGGAACG: not above 0.5; for GUUCCGUUGGCGUAAUGGUAACGCGUCUCCCUUGUAAGGGGAAGACUGCGGGUUCGAGUCCCGUACGGAACG: 0.625. The same measure for GUUCCGUUGGCGUAAUGGUAACGUGUCUUCCUCCUAAGGAGAAGACUGGGGGUUCGAGUCCCGUACGGAACG: not above 0.5. Regarding GUUCCGUUGGCGUAGUGGUAACGAGUCUCCCUCGUAAGGAGAAGACUGCGGGUUCGAGUCCCGUUCGGAACG, the yeast fitness was not above 0.5. The same measure for GUUCCGUUGGCGUGAUGGUACCGCGUCUCCCUCCUAAGGAGAAGACUGCGGGUUCGAGUCCCCUACGGAACG: 0.546; for GUUCCGUUGGCGUAAUGGUAACGCGUCUACCUCCUAAAGAGAAGACUGCGGGUUCGAGUCCCGUACGGUACG: 0.583; for GUUCCGUUGGCGUAAUGGUAACGCGUCUCCCGCCUAAGGACAAGAUUGCGGGUUCGAGUCCCGUACGGAACG: 0.647. The same measure for GAUCCGUGGGCGUAAUGGUAACGCGUCUCCCUACUAAAGAGAAGACUGCGGGUUCGAGUCCCGUACGGAACG: not above 0.5; for GUUCCGUUGGCGCAAUGGUAACGCGUCUCCCCCCUAAGGGGAAGACUGCGGGUUCGAGUCCCGUACGGAACG: not above 0.5. The same measure for GUUCGGUUGGCGUAAUGGUAACGCGUCUCCCUACUAAGGACAAGACUGCGGGUCCGAGUCCCGUACGGAACG: not above 0.5; for GUUCCGUUGGCGUAAUGGUAACGCGUCGGCCUCCUAAGGAGAAGACUGCGGGUUCGAGUCCAGUACGGAACG: 0.711. In the case of GAUCCGUUGGCGUAAUGGUAACGCGUCUCCCUCGUAAGGAGAAGACUGCGGGUUCGAGUCCCGCACGGAACG, the yeast fitness is not above 0.5. The same measure for GUUCCGUUGGCGUAUUGGUAACGUCUCUCCCUCCUAUGGCGAAGACUGCGGGCUCGACUCCCGUACGGAACG: not above 0.5. The same measure for GUUCUGUUGGCGUAAUGGCAUCGCGUCUCCCUCCUACGGAGAAGACUGCGGGUUCGAGUCACGUCCGGAACG: not above 0.5; for GUUCCGUUGGCGUAAUGGUAAGGCGUCUCCGUCCUAAGGAGAAGACUGCGGGUUCGAGUCUCGUACGGAACG: 0.587; for GUUCCGUUCGCGUAAUGGUAACGCGUCGCCCUCCUAAGGAGAAGACUGCGGGUUCGAGUCCCGUCCGGAACG: 0.582. The same measure for GUUCCGUUGGCGUAAUGGUAACGCGUCUCCCUCCUACGGAGAAGACUGCGGCUUCGAGUCCCGUAGGGAACG: not above 0.5; for GUUCCGUUGGCGUAAUGGUAACGCGUCUCCCUCCUAAGGAGAAGACGGCGGGUACGAAUCCCGUACGGAACG: not above 0.5; for GUUCCGUUGGCGUAAUGGUAACGCGUCUCCCUCCUAAGGAGAAGACUGCGGGUUUGAGUCCCGCACGGAACG: 0.873. For the variant GUUACGUUGGCGUAUUGCUAACGCGUCUCCCUCCUAAGGAGAAGACUGCGGGUUUCAGUCCCGUACAGAACG, the yeast fitness was not above 0.5. The same measure for GUUCGGUUCGCGUAAUGGUGACGCGUCUCCCUCCUAAGGCGAAGACUGCGGGUUCGAAUCCCGUACGGAACG: not above 0.5; for GUUCCGUUGGCGUGAUGGUACCGCGUCUCCCUCCUAAGGAGAAGACUGCGGGUUCGAGUCCCGUACGGAACG: 0.866. The same measure for GUUCCGGUGGCGUAAUGGUAACGCGUCUCCCUCCUAAAGGGAAGACUGCGGGUUCGAGUCCCGUAAGGAACG: not above 0.5.
